In ChEMBL document CHEMBL3351942, “Rexinoids isolated from Sophora tonkinensis with a gene expression profile distinct from the synthetic rexinoid bexarotene” (J Nat Prod, 2014) one finds Activity data, which are given here for one compound.

The subject of assay [1] is RAW264.7. Kind of assay: Activation of RXR/LXR heterodimer in mouse RAW264.7 cells assessed as potentiation of T0901317-induced increase in ABCA1 mRNA level at 10 uM by quantitative RT-PCR analysis. It is filed as cell-based. Summed up: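 RAW264.7 macrophages in DMEM/10% FBS, exposed 24 h with or without LXR agonist T0901317; ABCA1 mRNA by SYBR green qRT-PCR, β-actin-normalized, fold vs vehicle; means ± SD of three determinants, one of three independent experiments; one-way ANOVA, Bonferroni.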

The species named for assay [2] is Homo sapiens. Kind of assay: Activation of PPARgamma/RXR heterodimer in human hepatoma cells assessed as increase in ANGPTL4 mRNA level at 10 uM by quantitative RT-PCR analysis. It counts as cell-based. The method in brief:
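HLE human hepatoma cells (DMEM, 10% FBS, 37 °C, 5% CO2) treated with or without rosiglitazone; ANGPTL4 mRNA by SYBR green qRT-PCR, β-actin-normalized delta-delta Ct, fold vs vehicle; means ± SD of three determinants, representative of three experiments.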

Assay [3] is filed under the species Homo sapiens. The experiment in a line: Activation of RXR/VDR heterodimer in human hepatoma cells assessed as increase in CYP24A1 mRNA level at 10 uM by quantitative RT-PCR analysis. It counts as cell-based. The method in brief: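 HLE hepatoma cells treated 24 h with or without VD3 (0.1 μM); CYP24A1 mRNA by SYBR green qRT-PCR normalized to β-actin (delta-delta Ct), fold over vehicle; means ± SD of three determinants, representative of three experiments.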

Assay [4] in a line: Activation of LXR in mouse C2C12 cells assessed as induction of ApoE mRNA expression at 10 uM after 24 hrs by quantitative RT-PCR analysis. It is filed as cell-based. The method in brief: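 C2C12 myoblasts grown in DMEM/10% FBS, differentiated at confluence in 2% horse serum, medium changed every other day for 5 days; myotubes treated 24 h with or without T0901317 (1 μM). Total RNA, DNase-treated, oligo(dT) RT from 0.5 μg, SYBR green qPCR; normalized to β-actin (delta-delta Ct), fold over vehicle; mean ± SD of four determinants, one of two experiments.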

Assay [5] concerns the target T1, Peroxisome proliferator-activated receptor delta (Mus musculus) (UniProt P35396).
T1 sequence (whole entry): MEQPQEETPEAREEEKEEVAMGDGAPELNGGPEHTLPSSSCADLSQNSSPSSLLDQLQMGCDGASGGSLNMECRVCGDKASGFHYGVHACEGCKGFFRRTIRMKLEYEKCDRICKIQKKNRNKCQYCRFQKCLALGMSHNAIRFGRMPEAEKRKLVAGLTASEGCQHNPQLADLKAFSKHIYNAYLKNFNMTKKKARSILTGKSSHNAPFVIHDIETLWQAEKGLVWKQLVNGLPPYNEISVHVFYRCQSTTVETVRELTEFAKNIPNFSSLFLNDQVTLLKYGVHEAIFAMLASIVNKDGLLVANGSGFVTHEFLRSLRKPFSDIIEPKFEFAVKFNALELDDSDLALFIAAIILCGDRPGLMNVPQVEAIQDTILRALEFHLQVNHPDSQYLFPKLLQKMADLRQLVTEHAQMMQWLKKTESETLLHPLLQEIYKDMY
The experiment in a line: Activation of PPARdelta in mouse C2C12 cells assessed as induction of CPT1A mRNA expression at 10 uM after 24 hrs in presence of GW501516 by quantitative RT-PCR analysis. It counts as cell-based. Summed up:
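Differentiated C2C12 myotubes (2% horse serum, 5 days) exposed 24 h with or without PPARδ agonist GW501516 (1 μM). mRNA quantified by SYBR green real-time RT-PCR, normalized to β-actin by delta-delta Ct, and expressed as fold induction vs vehicle; means ± SD of four determinants from one of two independent experiments; one-way ANOVA with Bonferroni.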

In assay [6] the target is T2, Retinoic acid receptor RXR-beta (Homo sapiens) (UniProt P28702).
T2 sequence (whole entry): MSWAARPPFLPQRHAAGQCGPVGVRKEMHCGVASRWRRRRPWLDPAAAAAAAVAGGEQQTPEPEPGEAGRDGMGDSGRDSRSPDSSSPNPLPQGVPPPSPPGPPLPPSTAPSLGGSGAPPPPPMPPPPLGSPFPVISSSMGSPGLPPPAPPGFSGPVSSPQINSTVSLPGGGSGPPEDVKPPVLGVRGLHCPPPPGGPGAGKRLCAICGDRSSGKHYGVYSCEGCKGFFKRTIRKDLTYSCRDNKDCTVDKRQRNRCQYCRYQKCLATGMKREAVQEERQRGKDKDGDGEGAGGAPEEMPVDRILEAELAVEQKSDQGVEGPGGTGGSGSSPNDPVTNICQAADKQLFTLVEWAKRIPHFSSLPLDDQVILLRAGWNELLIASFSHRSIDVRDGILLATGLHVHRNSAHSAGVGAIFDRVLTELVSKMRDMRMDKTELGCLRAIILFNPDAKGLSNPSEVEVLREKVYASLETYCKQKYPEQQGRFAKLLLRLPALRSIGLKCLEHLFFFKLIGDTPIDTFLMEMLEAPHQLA
Kind of assay: Binding affinity to RXRbeta (unknown origin) by receptor-SRC1 cofactor complex formation assay. The method in brief:
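Ligand-dependent binding of RXR isotype to coactivator SRC-1 in an NR cofactor kit, detected with HRP-conjugated anti-RXR antibody at OD450. The full agonist CD3254 defined 100% and vehicle 0%. Efficacy was taken as maximum B/Bmax% and potency as EC50.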

Assay [7] deals with T3, Peroxisome proliferator-activated receptor alpha (Homo sapiens) (UniProt Q07869).
T3 sequence (whole entry): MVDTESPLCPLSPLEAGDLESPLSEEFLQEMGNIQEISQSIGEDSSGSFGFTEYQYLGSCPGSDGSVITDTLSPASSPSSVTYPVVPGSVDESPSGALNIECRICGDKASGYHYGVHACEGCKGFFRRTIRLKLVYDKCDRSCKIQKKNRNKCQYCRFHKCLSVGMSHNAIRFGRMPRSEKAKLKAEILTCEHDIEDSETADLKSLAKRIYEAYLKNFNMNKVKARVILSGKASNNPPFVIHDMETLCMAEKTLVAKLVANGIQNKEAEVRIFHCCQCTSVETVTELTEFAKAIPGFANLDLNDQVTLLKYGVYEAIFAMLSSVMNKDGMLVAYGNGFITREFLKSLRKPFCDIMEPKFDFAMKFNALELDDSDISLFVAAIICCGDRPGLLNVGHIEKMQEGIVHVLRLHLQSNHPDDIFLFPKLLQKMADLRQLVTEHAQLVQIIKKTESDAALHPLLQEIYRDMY
Kind of assay: Activation of PPARalpha (unknown origin) by receptor-CBP cofactor complex formation assay. Summed up:
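Cell-free cofactor recruitment ELISA: ligand-dependent binding of PPAR isotypes to CBP, detected by HRP-conjugated anti-PPAR antibody at OD450. Full agonists GW7647 (α), GW1929 (γ), GW501516 (δ) define 100%, vehicle 0%; efficacy as maximum B/Bmax% and potency as EC50.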

Assay [8] deals with RAW264.7. Kind of assay: Activation of RXR/LXR heterodimer in mouse RAW264.7 cells assessed as increase in ABCA1 protein level at 10 uM after 24 hrs in presence of T0901317 by Western blotting analysis. It counts as cell-based.

Activity calls are given as the source filed them. The calls are words filed in the database; no cut-off is given here.

In the case of `CC(C)=CCc1cc([C@@H]2CC(=O)c3ccc(O)c(CC=C(C)C)c3O2)cc2c1OC(C(C)(C)O)C2` (stereo partly drawn), the result (in the assay on RAW264.7 [1]; in the assay listed under Homo sapiens [2]; in the assay filed under Homo sapiens [3]; in assay [4]; in assay [5]; in the assay with RAW264.7 [8]) was Active. Moreover, the result in assay [6] and in assay [7] was inactive.
